In ChEMBL document CHEMBL1145328, “Synthesis, crystal structure, structure-activity relationships, and antiviral activity of a potent SARS coronavirus 3CL protease inhibitor” (J Med Chem, 2006):
Active and inactive are the calls of the source. The calls are words filed in the database; no cut-off is given here.

Experiments:
Replicase polyprotein 1a = Replicase polyprotein 1a (Severe acute respiratory syndrome-related coronavirus, UniProt P0C6U8); assay: Inhibition of SARS coronavirus 3CL protease
Outline: (§1)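 SARS 3CLpro (75 nM) or 229E 3CLpro (75 nM), recombinant, expressed as GST fusion in E. coli BL21(DE3)pLysS and released with factor Xa. Enzyme preincubated with compound 20 min at 25 °C. Reaction in Tris-HCl pH 7.5, NaCl, EDTA, DTT and BSA, 30 min at 25 °C, stopped with TFA. Conversion measured by reverse-phase HPLC peak areas. Ki by Cheng–Prusoff.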

Human coronavirus 229E = assay: Inhibition of human coronavirus 229E 3CL protease; format: functional; outline: as §1
MRC5 [1] = assay: Cytotoxicity against MRC5 cells infected with human coronavirus 229E; format: functional, cell-based
Vero = assay: Cytotoxicity against VeroE6 cells infected with SARS coronavirus; format: functional, cell-based; conditions: Chlorocebus sabaeus
SARS-CoV [2] = assay: Antiviral activity against SARS coronavirus in VeroE6 cells assessed as reduction in viral load at 0.625 uM; format: functional, Severe acute respiratory syndrome-related coronavirus
SARS-CoV [3] = assay: Antiviral activity against SARS coronavirus in VeroE6 cells assessed as reduction in viral load at 1.25 uM; format: functional, Severe acute respiratory syndrome-related coronavirus
SARS-CoV [4] = assay: Antiviral activity against SARS coronavirus in VeroE6 cells assessed as reduction in viral load; format: functional, Severe acute respiratory syndrome-related coronavirus
MRC5 [5] = assay: Antiviral activity against human coronavirus 229E in MRC5 cells assessed as reduction in viral load at 2.5 uM; format: functional
Outline: (§2)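 HCoV 229E (ATCC VR-740) stocks were grown in MRC-5 cells. MRC-5 cells were preabsorbed with 40 pfu/well virus for 1 h, then unabsorbed virus was removed and serially diluted compound added. Supernatants were harvested and TCID50 titred on fresh MRC-5 cells. Titre is given as log TCID50/mL.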

MRC5 [6] = assay: Antiviral activity against human coronavirus 229E in MRC5 cells assessed as reduction in viral load at 5 uM; format: functional; outline: as §2
MRC5 [7] = assay: Protection of MRC5 cells infected with human coronavirus 229E at 1 uM; format: functional, cell-based
Outline: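 MRC-5 cells at 90% confluence were infected for 1 h with 10-fold serial dilutions of HCoV 229E stock. Unabsorbed virus was removed and cells overlaid with 0.3% agarose. Compound was present in the medium for 4 days. Cells were then fixed with 10% formalin and stained with 0.5% crystal violet to see plaques.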

Plasma [8] = assay: Stability in rat plasma; format: ADME, cell-free
Outline: (§3)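 Human, mouse or rat plasma was prewarmed 5 min at 37 °C. Compound was added from a 100 µM stock in 1% DMSO to give 90% plasma. Samples were shaken at 37 °C for 0, 30 or 120 min, then quenched in acetonitrile with internal standard and centrifuged. Supernatant was diluted and analysed by LC/MS. Result is % of initial remaining.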

[9] = Stability in rat plasma after 30 mins; format: ADME, cell-free; conditions: read-out: Stability; outline: as §3
[10] = Stability in rat plasma after 120 mins; format: ADME, cell-free; conditions: read-out: Stability; outline: as §3
Mus musculus = species: Mus musculus; assay: Stability in mouse plasma; format: ADME; outline: as §3
[11] = Stability in mouse plasma after 30 mins; format: ADME; conditions: read-out: Stability; outline: as §3
[12] = Stability in mouse plasma after 120 mins; format: ADME; conditions: read-out: Stability; outline: as §3
Plasma [13] = assay: Stability in human plasma; format: ADME, cell-free; outline: as §3
[14] = Stability in human plasma after 30 mins; format: ADME, cell-free; conditions: read-out: Stability; outline: as §3
[15] = Stability in human plasma after 120 mins; format: ADME, cell-free; conditions: read-out: Stability; outline: as §3
SARS-CoV [16] = assay: Antiviral activity against SARS coronavirus in VeroE6 cells assessed as reduction in viral load at 2.5 uM; format: functional, Severe acute respiratory syndrome-related coronavirus
SARS-CoV [17] = assay: Antiviral activity against SARS coronavirus in VeroE6 cells assessed as reduction in viral load at 5 uM; format: functional, Severe acute respiratory syndrome-related coronavirus
SARS-CoV [18] = assay: Antiviral activity against SARS coronavirus in VeroE6 cells assessed as reduction in viral load at 10 uM; format: functional, Severe acute respiratory syndrome-related coronavirus
MRC5 [19] = assay: Antiviral activity against human coronavirus 229E in MRC5 cells assessed as reduction in viral load; format: functional; outline: as §2
MRC5 [20] = assay: Antiviral activity against human coronavirus 229E in MRC5 cells assessed as reduction in viral load at 0.625 uM; format: functional; outline: as §2
MRC5 [21] = assay: Antiviral activity against human coronavirus 229E in MRC5 cells assessed as reduction in viral load at 1.25 uM; format: functional; outline: as §2

For CC(OC(C)(C)C)[C@H](NC(=O)OCc1ccccc1)C(=O)N[C@@H](CC1CCCCC1)C(=O)N[C@H](C=O)C[C@@H]1CCNC1=O (some centres undefined), the Ki (Replicase polyprotein 1a) was 53 nM, the Ki (Human coronavirus 229E) was 68 nM and the IC50 (MRC5 [1]) was 140 nM. The IC50 (Vero) was 600 nM, the “log10 TCID50” value (SARS-CoV [2]) was 6.4 and the “log10 TCID50” value (SARS-CoV [3]) was 6. For the same compound, the “log10 TCID50” value (SARS-CoV [4]) was 6.7, the “log10 TCID50” value (MRC5 [5]) was 1.3 and the “log10 TCID50” value (MRC5 [6]) was 1.3. The Activity (MRC5 [7]) was “Active”, the Stability (Plasma [8]) was 100% and the remaining at 0.5 h [9] was 70%. The remaining at 2 h [10] was 73%, the Stability (Mus musculus) was 100% and the remaining at 0.5 h [11] was 84%. The remaining at 2 h [12] was 71%, the Stability (Plasma [13]) was 100% and the remaining at 0.5 h [14] was 81%. The remaining at 2 h [15] was 83%, the “log10 TCID50” value (SARS-CoV [16]) was 5 and the “log10 TCID50” value (SARS-CoV [17]) was 2. The “log10 TCID50” value (SARS-CoV [18]) was 2, the “log10 TCID50” value (MRC5 [19]) was 6.51 and the “log10 TCID50” value (MRC5 [20]) was 3. The “log10 TCID50” value (MRC5 [21]) was 1.3.

CCOC(=O)/C=C/[C@H](C[C@@H]1CCNC1=O)NC(=O)[C@H](Cc1ccccc1)NC(=O)[C@@H](NC(=O)OCc1ccccc1)C(C)C showed a Ki (Replicase polyprotein 1a) of 2260 nM and an IC50 (MRC5 [1]) of 13200 nM.

Work on CCOC(=O)/C=C/[C@H](C[C@@H]1CCNC1=O)NC(=O)[C@H](CC(C)C)NC(=O)[C@@H](NC(=O)OCc1ccccc1)C(C)C yielded a Ki (Replicase polyprotein 1a) of 660 nM and an IC50 (MRC5 [1]) of 9100 nM.

Compound CCOC(=O)/C=C/[C@H](C[C@@H]1CCNC1=O)NC(=O)[C@H](CC(C)C)NC(=O)[C@@H](NC(=O)OCc1ccccc1)C(C)OC(C)(C)C (some centres undefined) has a Ki (Replicase polyprotein 1a) of 58 nM and an IC50 (MRC5 [1]) of 880 nM.

CCOC(=O)/C=C/[C@H](C[C@@H]1CCNC1=O)NC(=O)[C@H](Cc1ccc(F)cc1)NC(=O)[C@@H](NC(=O)c1cc(C)on1)C(C)C showed a Ki (Replicase polyprotein 1a) greater than 10000 nM, a Ki (Human coronavirus 229E) greater than 10000 nM and an IC50 (MRC5 [1]) greater than 20000 nM.
